Assay results reported in ChEMBL document CHEMBL1123180, “Improved glucose tolerance in rats treated with oxazolidinediones” (1986).
Activity calls are given as the source filed them. No cut-off for these calls is given here.

system: Rattus norvegicus; assay: Compound was tested for the ability to lower blood sugar level at the dose of 100 mg/kg in fasted rats, by using glucose tolerance test(GTT); format: functional
Method in brief: (§1)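 Male albino rats, groups of five or six, fasted 18–24 h. Glucose 1 g/kg given ip; test drug (0.1 to 100 mg/kg) or water (controls) given orally. Tail-vein blood sampled over 0–3 h; glucose (mg/100 mL) measured by Autoanalyser ferricyanide method. Value is percent lowering of blood glucose vs controls at 0.5 h; a lowering of ≥9% is needed for P = 0.05.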

SMILES | Blood sugar lowering [%]
O=C1NC(=O)C(c2ccccc2)S1 (centres undefined) | 34
O=C1NC(=S)OC1c1ccccc1 (centres undefined) | 17

system: Rattus norvegicus; assay: Compound was tested for the ability to lower blood sugar level at the dose of 25 mg/kg in fasted rats, by using glucose tolerance test(GTT); format: functional; method in brief: as §1

SMILES | Blood sugar lowering [%]
COc1ccc([N+](=O)[O-])cc1C1OC(=O)NC1=O (centres undefined) | 17

system: Rattus norvegicus; assay: Ability to lower blood sugar level at the dose of 25 mg/kg in fasted rats, by using glucose tolerance test(GTT); NA=Inactive; format: functional, organism-based; parameters: dose 25 mg/kg; method in brief: as §1

SMILES | Blood sugar lowering
COc1ccc(-c2ccccc2)cc1C1OC(=O)NC1=O (centres undefined) | inactive
COc1cccc(N)c1C1OC(=O)NC1=O (centres undefined) | inactive
O=C1NC(=O)C(c2c(F)cccc2C(F)(F)F)O1 (centres undefined) | inactive
COc1cccc(NC(C)=O)c1C1OC(=O)NC1=O (centres undefined) | inactive
CS(=O)(=O)Nc1ccccc1C1OC(=O)NC1=O (centres undefined) | inactive
COc1ccc(N)cc1C1OC(=O)NC1=O (centres undefined) | inactive
COc1cccc(C(F)(F)F)c1C1OC(=O)NC1=O (centres undefined) | inactive
COc1ccc(C(=O)O)cc1C1OC(=O)NC1=O (centres undefined) | inactive
COc1ccc(S(=O)(=O)NC(=O)NC2CCCCC2)cc1C1OC(=O)NC1=O (centres undefined) | inactive
O=C1NC(=O)C(c2ccccc2OCCn2ccnc2)O1 (centres undefined) | inactive
O=C1NC(=O)C(c2ccccc2NS(=O)(=O)c2ccccc2)O1 (centres undefined) | inactive
O=C1NC(=O)C(c2c(Cl)cccc2[N+](=O)[O-])O1 (centres undefined) | inactive
O=C(Nc1ccccc1C1OC(=O)NC1=O)NC1CCCCC1 (centres undefined) | inactive
COc1ccc(C(N)=O)cc1C1OC(=O)NC1=O (centres undefined) | inactive
O=C1NC(=O)C(c2c(Cl)cccc2OCc2ccccc2)O1 (centres undefined) | inactive
COc1ccc(CCn2ccnc2)cc1C1OC(=O)NC1=O (centres undefined) | inactive

system: Rattus norvegicus; assay: Compound was tested for the ability to lower blood sugar level at the dose of 0.63 mg/kg in fasted rats, by using glucose tolerance test(GTT); format: functional; method in brief: as §1

SMILES | Blood sugar lowering [%]
COc1cccc(Cl)c1C1OC(=O)NC1=O (centres undefined) | 11

system: Rattus norvegicus; assay: Ability to lower blood sugar level at the dose of 100 mg/kg in fasted rats, by using glucose tolerance test(GTT); format: functional; method in brief: as §1

SMILES | Blood sugar lowering [%]
Cc1ccc(C2OC(=O)NC2=O)cc1 (centres undefined) | 10
O=C1NC(=O)C(c2cccc(Oc3ccccc3)c2)O1 (centres undefined) | 12
O=C1NC(=O)C(c2ccc(OCc3ccccc3)cc2)O1 (centres undefined) | 20
O=C1NC(=O)C(c2ccc(F)cc2)O1 (centres undefined) | 21
COc1ncccc1C(=O)NCCc1ccc(C2OC(=O)NC2=O)cc1 (centres undefined) | 26
O=C1NC(=O)C(c2ccccc2)O1 (centres undefined) [PEMOLINE DIONE] | 35
O=C1NC(=O)C(c2cccc(Cl)c2)O1 (centres undefined) | 26
COc1ccc(C2OC(=O)NC2=O)cc1 (centres undefined) | 19
O=C1NC(=O)C(c2ccc3c(c2)OCO3)O1 (centres undefined) | 18
CCOc1ccc(C2OC(=O)NC2=O)cc1 (centres undefined) | 18
O=C1NC(=O)C(c2ccccc2OCc2ccccc2)O1 (centres undefined) | 11

system: Rattus norvegicus; assay: Ability to lower blood sugar level at the dose of 100 mg/kg in fasted rats, by using glucose tolerance test(GTT); NA=Inactive; format: functional, organism-based; parameters: dose 100 mg/kg; method in brief: as §1

SMILES | Blood sugar lowering
CNC(=O)Nc1ccccc1C1OC(=O)NC1=O (centres undefined) | inactive
O=C1NC(=O)C(c2ccccc2)N1 (centres undefined) | inactive
Nc1ccc(C2OC(=O)NC2=O)cc1 (centres undefined) | inactive
CCC1(c2ccccc2)OC(=O)NC1=O (centres undefined) | inactive
CN1C(=O)OC(c2ccccc2)C1=O (centres undefined) | inactive

system: Rattus norvegicus; assay: Ability to lower blood sugar level at the dose of 5 mg/kg in fasted rats, by using glucose tolerance test(GTT); format: functional; method in brief: as §1

SMILES | Blood sugar lowering [%]
CCOc1cccc(F)c1C1OC(=O)NC1=O (centres undefined) | 9
CCOc1ccc(F)cc1C1OC(=O)NC1=O (centres undefined) | 9
O=C1NC(=O)C(c2ccccc2F)O1 (centres undefined) | 10
COc1ccccc1C1OC(=O)NC1=O (centres undefined) | 14
CCOc1ccc(Cl)cc1C1OC(=O)NC1=O (centres undefined) | 11
CCOc1ccccc1C1OC(=O)NC1=O (centres undefined) | 15
CC(=O)Nc1ccccc1C1OC(=O)NC1=O (centres undefined) | 14
COc1ccc(Br)cc1C1OC(=O)NC1=O (centres undefined) | 22

system: Rattus norvegicus; assay: Ability to lower blood sugar level at the dose of 25 mg/kg in fasted rats, by using glucose tolerance test(GTT)

SMILES | Blood sugar lowering [%]
COc1cccc([N+](=O)[O-])c1C1OC(=O)NC1=O (centres undefined) | 10

system: Rattus norvegicus; assay: Compound was tested for the ability to lower blood sugar level at the dose of 100 mg/kg in fasted rats, by using glucose tolerance test(GTT); NA=Inactive; format: functional, organism-based; parameters: dose 100 mg/kg
Method in brief: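 Male albino rats (groups of five or six) fasted 18–24 h, given glucose 1 g/kg ip plus oral drug (range 0.1–100 mg/kg) or water for controls. Tail-vein blood glucose sampled over 0–3 h, read by ferricyanide autoanalyser method. Value is percent blood glucose lowering vs controls at 0.5 h; ≥9% lowering needed for significance at P = 0.05.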

SMILES | Blood sugar lowering
NC1=NC(=O)C(c2ccccc2)O1 (centres undefined) | inactive

system: Rattus norvegicus; assay: Ability to lower blood sugar level at the dose of 10 mg/kg in fasted rats, by using glucose tolerance test(GTT); format: functional; method in brief: as §1

SMILES | Blood sugar lowering [%]
O=C1NC(=O)C(c2ccccc2)O1 (centres undefined) [PEMOLINE DIONE] | 13

system: Rattus norvegicus; assay: Compound was tested for the ability to lower blood sugar level at the dose of 25 mg/kg in fasted rats, by using glucose tolerance test(GTT); NA=Inactive; format: functional, organism-based; parameters: dose 25 mg/kg; method in brief: as §1

SMILES | Blood sugar lowering
O=C1NC(=O)C(c2ccccc2)S1 (centres undefined) | inactive

system: Rattus norvegicus; assay: Compound was tested for the ability to lower blood sugar level at the dose of 25 mg/kg in rats, by using glucose tolerance test(GTT); format: functional; method in brief: as §1

SMILES | Blood sugar lowering [%]
O=C1NC(=O)C(c2ccccc2)O1 (centres undefined) [PEMOLINE DIONE] | 26
